The values below come from ChEMBL document CHEMBL4014347, “Targeting Mycolic Acid Transport by Indole-2-carboxamides for the Treatment of Mycobacterium abscessus Infections” (J Med Chem, 2017).

Converted amounts (≈) assume the structure as drawn.

What all share (type): functional
Assay [1] has as its system Mycobacteroides abscessus. Description: Antibacterial activity against CF patient derived Mycobacterium abscessus subsp. massiliense isolate 210 rough variant after 3 to 5 days by two fold serial dilution method. The method in brief:
(§1)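 Broth microdilution in cation-adjusted Mueller−Hinton broth per CLSI; inoculum 5 × 10^6 CFU/mL of exponential-phase bacteria; two-fold serial dilutions, solvent-only wells as control; 30 °C for 3−5 days; MIC read visually and confirmed by absorbance at 560 nm; triplicate on three independent occasions.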

In assay [2] the test system is Mycobacteroides abscessus. Nature of the assay: Antibacterial activity against CF patient derived Mycobacterium abscessus subsp. massiliense isolate 107 smooth variant after 3 to 5 days by two fold serial dilution method. The method in brief: as §1
The test system of assay [3] is Mycobacteroides abscessus. Nature of the assay: Antibacterial activity against non CF patient derived Mycobacterium abscessus subsp. abscessus isolate CIP104536 rough variant after 3 to 5 days by two fold serial dilution method. A digest of the protocol: as §1
The subject of assay [4] is Mycobacteroides abscessus. Nature of the assay: Antibacterial activity against Mycobacterium abscessus CIP104536 after 3 to 5 days by two fold serial dilution method. The method in brief:
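Broth microdilution per CLSI in cation-adjusted Mueller–Hinton broth; exponential-phase inoculum 5 × 10^6 CFU/mL; two-fold serial dilutions from highest concentration, solvent wells as control; 30 °C for 3−5 days; MIC read visually and confirmed by absorbance at 560 nm; triplicate on three independent occasions.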

Regarding `O=C(NC1CCCCCC1)c1cc2c(Cl)cc(Cl)cc2[nH]1`, the MIC (commonly the lowest concentration found to suppress growth) in assay [1] was 0.125 µg/mL (≈ 0.384 µM); in assay [2], 0.25 µg/mL (≈ 0.769 µM); in assay [3] it was 0.125 µg/mL (≈ 0.384 µM); in assay [4], 0.125 µg/mL (≈ 0.384 µM).
